Assay results reported in PMC3483131 (The Journal of Cell Biology, 2012).

Experiments:
[1] = tested on: BM collagen IV / MDA-MB-231 cells; assay: Native peritoneal basement membrane; assay type: cell-based, mouse (C57BL/6) BM; settings: 3 d culture; GM6001 at 5 µM
In short: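 Native basement membrane was made by stripping mesothelial cells from C57BL/6 mouse mesentery (1 N ammonium hydroxide) and mounting it on 6.5-mm Transwells. 5 × 10^4 MDA-MB-231 cells were seeded on top in DME/10% FBS, with medium below, and cultured 3 d. Samples were fixed in 4% formaldehyde, then stained on both sides for collagen IV (antibody 1:200), phalloidin and DAPI, and imaged by confocal. Read-out was total remaining collagen IV fluorescence; ≥3 independent experiments in duplicate.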

MDA-MB-231 cells = settings: CIA; ref Yu and Machesky, 2012; cited from earlier work
[2] = tested on: mCherry-MT1-MMP in MDA-MB-231 cells; assay: FRAP of mCherry-MT1-MMP at plasma membrane of cells in CIA; assay type: cell-based; settings: invasive pseudopods in Matrigel (CIA); LatA at 2 µM
In short: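 mCherry-MT1-MMP expressed in MDA-MB-231 cells by nucleofection; cells kept at 37°C, 5% CO2. Photobleaching was done on the plasma membrane of invasive pseudopods in Matrigel and compared with other cell-surface regions, such as the membrane next to the nucleus. Fluorescence recovery gave MT1-MMP mobility.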

[3] = tested on: GFP-actin in MDA-MB-231 cells; assay: FRAP of GFP-actin in invasive pseudopods; assay type: cell-based; settings: 2 µM LatA, invasive pseudopod, FRAP 90 s
[4] = molecular target: actin (F-actin) in invasive pseudopods of MDA-MB-231 cells (human (endogenous in MDA-MB-231)) (UniProt P60709); assay: FRET or BRET

In the case of CNC(=O)[C@H](Cc1c[nH]c2ccccc12)NC(=O)[C@@H](CC(=O)NO)CC(C)C [GM6001], the “degradation and remodeling of BM collagen IV” value [1] is given as “significantly blocked” and the “reduction of migration speed” value (MDA-MB-231 cells) is given as 30–50%.
With C/C1=C/C(=O)O[C@@H]2C[C@@H](CC[C@H](C)/C=C\C=C\CC1)O[C@@](O)([C@@H]1CSC(=O)N1)C2 [Latrunculin A] the “mobility of MT1-MMP in pseudopods” value [2] was “mCherry-MT1-MMP became more mobile” and the “GFP-actin exchange” value [3] was “GFP-actin exchanged much faster”.
In the case of “MT1-MMP-GFP (from UniProt P50281 112-582) (natural protein)”, the donor fluorescence lifetime with acceptor (FLIM-FRET) [4] is reported as 2.25 ns and the shift in the donor fluorescence lifetime (FLIM-FRET) [4] is reported as 150 ps.
